Sampled rows, rich in hits. Any-hit rate of the full collection: about 2.3%.
MT1-MMP act inh: blocks activation of human MT1-MMP | P50281 | HT1080 RFP-PRO-GFP cells, GFP/RFP ratio fluorescence, overnight; percent of plate control window, DMSO zero | GFP/RFP ratio change, % at 20 µM | 360,000 compounds, 0.061% hits;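 active = GFP/RFP ratio change of at least 30% with cell ATP level not reduced by more than half and red fluorescence within 50% of control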
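Material: RFP-PRO-GFP reporter HT1080 cells. Dosing: single-point 20 µM compound, 1% DMSO. Controls: DMSO and RFP-L50D-GFP cell wells. Timing: cells overnight before dosing, compound overnight, 37 °C, 5% CO2. Measure: GFP/RFP fluorescence ratio.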
SKN-1 inh: blocks SKN-1 activity in C. elegans; 360,000 compounds, 0.49% hits; inhibition, % at 21.8 µM; C. elegans VP596 Pgst-4::GFP/RFP ratio, acrylamide-induced, 24 h;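 active = interference check ratio from 0.5 to 1.5 plus GFP to RFP signal ratio inhibition reaching or exceeding a fixed threshold, cut at about 30% in these data, passing the limit was not always enough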
ATG4B inh: ATG4B (human) cysteine protease inhibition; Q9Y4P1; ATG4B cleavage of LC3-PLA2, NBD-HPC fluorescence, 1 h; inhibition, % at 8.33 µM; 340,000 compounds, 0.51% hits; in the data active = inhibition above about 40%
Target sequence (Q9Y4P1 whole entry, looked up): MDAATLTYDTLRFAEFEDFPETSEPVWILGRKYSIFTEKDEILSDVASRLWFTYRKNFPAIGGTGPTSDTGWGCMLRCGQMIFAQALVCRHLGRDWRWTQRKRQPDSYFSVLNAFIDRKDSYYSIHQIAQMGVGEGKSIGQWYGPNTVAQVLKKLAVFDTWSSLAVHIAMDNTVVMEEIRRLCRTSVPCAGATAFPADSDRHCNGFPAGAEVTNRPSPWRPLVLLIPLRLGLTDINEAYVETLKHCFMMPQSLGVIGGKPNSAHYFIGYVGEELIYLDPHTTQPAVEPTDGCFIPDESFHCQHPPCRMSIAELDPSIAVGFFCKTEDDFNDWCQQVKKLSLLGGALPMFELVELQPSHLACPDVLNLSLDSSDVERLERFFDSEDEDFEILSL
MPTP inh: inhibitors of mitochondrial permeability transition pore. isolated mouse mitochondria, Ca2+ swelling absorbance, 30 min. inhibition, % at 10 µM. 360,000 compounds, 1.4% hits;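 active = inhibition of 50% or more, scaled per plate between neutral and stimulator controls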;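 note: 0% = DMSO wells given calcium and 100% = 1 mM EGTA wells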
MPTP counter: Rhodamine 123 counter-screen of mitochondrial pore hits | isolated mitochondria, membrane potential, Rhodamine 123 fluorescence | 5,000 compounds, 78% hits | shares compounds with MPTP inh | AID 624504 | inhibition, % at 10 µM; in the data active = inhibition above about 22%;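 note: 0% = DMSO vehicle and 100% = positive control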
MPTP abs DR: MPTP inhibition, dose response swelling confirmation. shares compounds with MPTP inh. isolated mitochondria swelling, absorbance. IC50, µM. 780 compounds, 58% hits; in the data active = IC50 below about 20 µM
MPTP cs DR: counter-screen for mitochondrial permeability transition pore inhibitors, dose response | shares compounds with MPTP inh | 780 compounds, 49% hits | AID 651564 | IC50, µM | isolated mitochondria counterscreen, fluorescence read-out; in the data active = IC50 below about 80 µM
Starred values were filed as active, the others as inactive; i = inactive; / = no result given; ! = not confirmed by another sample.

SMILES | MT1-MMP act inh | SKN-1 inh | ATG4B inh | MPTP inh | MPTP counter | others
O=C(O)c1[nH]c2ccccc2c1C(c1ccccc1)c1c(C(=O)O)[nH]c2ccccc12 | 1 | 4 | 12 | 7 | /
CC(=O)N(C)c1ccc(NC(=O)c2cnn(C)c2)cc1 | 9 | -9 | 0 | 70* | 4
CCCCNc1c(-c2cccc(-c3ccc(OC)cc3)c2)nc2ccc(C)cn12 | 2 | 17 | 28 | 56* | 77*
CC(=O)Nc1ccc(NC(=S)Nc2ccc(Br)cc2)cc1 | 0 | 2 | 1 | 98* | 88*
CCOC(=O)C1(Cc2cccc(Cl)c2)CCCN(C(=O)c2cc(C(C)C)nn2C)C1 (stereo unspecified) | 3 | -4 | 4 | 0 | /
O=C(Nc1cc(S(=O)(=O)Nc2ccc(Cl)cc2)ccc1O)c1ccc(S(=O)(=O)N2CCCCCC2)cc1 | 3 | 0 | 18 | 91* | 42*
c1cc(-c2cccs2)nc(-c2cccs2)c1 | 4 | 5 | 0 | 1 | /
c1ccc(-c2csc3ncnc(NCc4ccccn4)c23)cc1 | -4 | 0 | -2 | 62* | 33*
CC(C)c1cc(Cn2c3ccccc3c(=O)n2C(C)Cn2cc(C3=CCCCC3)nn2)on1 (stereo unspecified) | 11 | -8 | / | 0 | /
O=C(Nc1ccc(Cl)cc1)C1CCC(=O)N1Cc1ccccc1Cl (stereo unspecified) | 1 | -19 | 5 | -1 | /
CCOC(=O)c1sc(NC(=O)CCN2CCN(C)CC2)c(C(=O)OCC)c1C | -6 | 4 | -3 | 69* | -6 | MPTP abs DR=13*;MPTP cs DR=>80
COc1ccccc1CCNC(=O)C(=O)c1cn(CC(=O)N2CCOCC2)c2ccccc12 | 1 | 6 | -9 | -4 | /
COc1ccc(CNC(=O)Nc2ccc([N+](=O)[O-])cc2)cc1 | -5 | 6 | 7 | 99* | 82*
COC(=O)C(Cc1ccc(O)cc1)NC(=O)C1CCN(S(=O)(=O)c2ccc(C)cc2)CC1 (stereo unspecified) | 0 | -3 | 2 | -1 | /
O=C(NC1CCCC1)C1c2ccccc2OCC(=O)N1Cc1cccnc1 (stereo unspecified) | / | -7 | / | 0 | /
Cc1nnc(SCCC(=O)Nc2ccc(F)cc2)s1 | 0 | 12 | -8 | -1 | /
Clc1ccc(C(Cn2ccnc2)OCc2c(Cl)cccc2Cl)c(Cl)c1 (stereo unspecified) | -15 | 26 | 23 | 1 | /
Cc1cc(F)ccc1S(=O)(=O)Nc1ccccc1C(=O)Nc1ccccc1N1CCOCC1 | -4 | 3 | -3 | 78* | 89*
CC(=O)NCCC(=O)Nc1ccc(C)c(F)c1 | 2 | -5 | -7 | 0 | /
O=c1oc2c(-c3cccc(F)c3)cc(O)cc2s1 | -7 | 0 | 12 | 84* | 85*
CCOc1cc(OCC)cc(C(=O)NC(=S)Nc2cccc(C(F)(F)F)c2)c1 | 2 | 4 | -3 | 4 | /
Cc1cc(OC(=O)c2c(C)cc(OC(=O)c3c(C)cc(O)cc3O)cc2O)cc(O)c1C(=O)O | 1 | -1 | 9 | 72* | 67*
COc1ccc(C(=O)COC(=O)c2cnc(C)cn2)cc1OC | 0 | 3 | 4 | 0 | /
CCCCn1c(N)c(N(CC(C)C)C(=O)Cc2ccc(S(=O)(=O)N3CCOCC3)s2)c(=O)[nH]c1=O | -100 | -21 | -8 | -3 | /
CC(=O)N1C[C@@H](CO)[C@@H](N(C)C(=O)C(C)(C)C)C[C@H]1c1ccccc1 | 4 | 0 | / | -1 | /
SMILES | MT1-MMP act inh | SKN-1 inh | ATG4B inh | MPTP inh | MPTP counter | others
O=C(Nc1ccnn1C1CCN(C(=O)c2ccc(F)cc2)CC1)C1CCOC1 (stereo unspecified) | -1 | -12 | -1 | -1 | /
Fc1ccc(NC(=S)NCc2ccccc2Cl)cc1 | 2 | 3 | 16 | 92* | 76*
CC1CCC2(CC1)NC(=O)N(CC(=O)NCc1ccc(F)cc1)C2=O (stereo unspecified) | -5 | 1 | 12 | 0 | /
CC(=O)c1cccc(NC(=S)NCCCCc2ccccc2)c1 | 4 | 5 | 17 | 68* | 81*
CNC(=S)/N=C/NOCc1ccc(Cl)cc1Cl | -19 | 10 | 7 | 101* | 95*
CSc1nc(N2CCOCC2)c2c3c(sc2n1)CCCC3 | -6 | 22 | 37 | -1 | /

Screening data (PubChem BioAssay)
